Assay results published in paper PMC3220786 (ACS Chemical Biology, 2011).
Where a SMILES comes first, the peptide text is derived from it. [ ]: non-standard residue; d: D form. The star is where a group is joined. NHCH2CH2OH = OCCN*; For = O=C*

Columns and labels:
P. falciparum 3D7 strain = assay: SYBR Green parasite proliferation assay, 3D7; assay type: cell-based, Plasmodium falciparum; details: CC50 Ba/F3 / IC50 P. falciparum 3D7
[1] = Cytotoxicity, Ba/F3 cells; assay type: cell-based, murine; details: mouse
[2] = tested on: Murine pro-B cell line Ba/F3; assay: Cytotoxicity, Ba/F3 cells; assay type: cell-based; details: read-out: mammalian cell line CC50; Ba/F3; CellTiter Glo reagent
P. falciparum D10attB = assay: SYBR Green proliferation assay, parental D10attB line; assay type: cell-based; details: Plasmodium falciparum, read-out: IC50 values, D10attB
Outline: (§1)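 Blood-stage P. falciparum D10attB parental line and ScDHOD-D10attB transgenic line (single integrated copy of yeast DHOD gene) were tested in the SYBR Green proliferation assay. IC50 values are means ± SD of three independent experiments, each in duplicate. The shift compares the transgenic IC50 with the parental IC50.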

[3] = tested on: P. yoelii sporozoites in HepG2-A16-CD81EGFP cells; assay type: cell-based, Plasmodium yoelii; details: for IC50: Plasmodium yoelii, in Homo sapiens, read-out: IC50, liver stage
[4] = chickens, iv; cited from earlier work
[5] = tested on: P. falciparum ScDHOD-D10attB; assay: SYBR Green proliferation assay, transgenic ScDHOD-D10attB line; assay type: cell-based, Plasmodium falciparum; details: for IC50: Plasmodium falciparum, read-out: IC50 values, ScDHOD-D10attB; for shift in IC50, ScDHOD-D10attB vs parental line: transgenic parasites expressing yeast dihydroorotate dehydrogenase
Outline: as §1

P. falciparum DEC-R line = assay: SYBR Green proliferation assay, decoquinate-resistant; assay type: cell-based, Plasmodium falciparum; details: loss of potency against decoquinate-resistant clone
[6] = tested on: P. yoelii (17XNL strain) sporozoites; assay: Prophylaxis activity test in sporozoite-infected mice; assay type: in vivo, ICR female mouse
Outline: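 ICR female mice (7 weeks, 26–36 g) received 50,000 P. yoelii 17XNL sporozoites via the tail vein. Immediately afterwards they were given a single oral gavage dose of test compound at 50 mg kg–1 in corn oil (5 mice). Parasitemia was checked daily by Giemsa-stained tail-snip blood microscopy. Prepatent period = first day parasitemia was seen. Mice were euthanized above 20% parasitemia.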

[7] = tested on: P. falciparum ATQ-R lines (cytochrome b mutants); assay: SYBR Green proliferation assay, atovaquone-resistant; assay type: cell-based, Plasmodium falciparum; details: for loss of potency, F267V mutant / loss of potency, residue 144 mutant / loss of potency, triple mutant (M133I/V140T/L181V): ATQ-R line vs parental 3D7; for loss of potency, residue 133 mutants (M133I, M133V) / shift of IC50 across ATQ-R lines (control compounds): ATQ-R lines vs parental 3D7
[8] = target: T1, P. yoelii cytochrome c reductase (Plasmodium yoelii, UniProt Q7PDA7); assay: Ubiquinol-cytochrome c oxidoreductase; assay type: biochemical
T1 sequence (Q7PDA7 1-376): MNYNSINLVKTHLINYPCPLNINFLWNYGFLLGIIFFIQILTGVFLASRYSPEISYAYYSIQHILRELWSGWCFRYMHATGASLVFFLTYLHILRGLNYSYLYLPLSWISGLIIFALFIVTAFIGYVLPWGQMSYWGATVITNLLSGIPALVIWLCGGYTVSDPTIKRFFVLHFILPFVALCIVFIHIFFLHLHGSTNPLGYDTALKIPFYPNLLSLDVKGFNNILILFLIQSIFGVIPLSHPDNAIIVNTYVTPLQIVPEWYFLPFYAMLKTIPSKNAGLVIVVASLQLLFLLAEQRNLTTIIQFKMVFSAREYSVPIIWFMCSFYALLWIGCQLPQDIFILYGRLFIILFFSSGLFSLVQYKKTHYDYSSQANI
T1 sequence (V7P9V8 31-357 partner): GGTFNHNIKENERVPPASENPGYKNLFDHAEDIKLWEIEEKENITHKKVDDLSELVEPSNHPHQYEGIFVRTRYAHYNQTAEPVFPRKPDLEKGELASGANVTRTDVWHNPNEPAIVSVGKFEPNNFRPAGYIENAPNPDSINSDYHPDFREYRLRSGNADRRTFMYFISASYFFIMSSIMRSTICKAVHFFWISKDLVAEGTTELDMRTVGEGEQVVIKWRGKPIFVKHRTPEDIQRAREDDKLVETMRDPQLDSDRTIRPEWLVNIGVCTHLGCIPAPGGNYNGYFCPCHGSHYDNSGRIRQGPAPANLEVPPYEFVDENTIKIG
T1 sequence (Q7RJI2 1-394 partner): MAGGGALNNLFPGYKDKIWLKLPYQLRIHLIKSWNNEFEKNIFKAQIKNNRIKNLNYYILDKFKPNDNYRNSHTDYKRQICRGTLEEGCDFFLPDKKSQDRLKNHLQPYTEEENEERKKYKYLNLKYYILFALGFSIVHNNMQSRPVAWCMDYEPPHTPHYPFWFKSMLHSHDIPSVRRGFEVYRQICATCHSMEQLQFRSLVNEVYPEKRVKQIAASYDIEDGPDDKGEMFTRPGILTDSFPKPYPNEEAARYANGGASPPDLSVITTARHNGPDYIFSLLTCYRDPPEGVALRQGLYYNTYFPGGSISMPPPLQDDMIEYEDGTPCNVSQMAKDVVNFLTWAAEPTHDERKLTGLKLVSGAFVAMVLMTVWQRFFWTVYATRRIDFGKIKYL

## CCCCCCC[N+](CC)(CC)CCCCc1ccc(Cl)cc1 [Clofilium]
P. falciparum 3D7 strain
  therapeutic index CC50/IC50: >2.4
[1]; Ba/F3 cells
  CC50 at 3 days: > 1250 nM

## O[Si](CCCN1CCCCC1)(c1ccccc1)C1CCCCC1 (centres unmarked) [HHSiD, Hexahydro-sila-difenidol]
P. falciparum 3D7 strain
  therapeutic index CC50/IC50: >16.4
[2]
  CC50: > 1250 nM

## CCCOC(=O)C[N+](C)(C)CCOCCCCCCCCCCOCC[N+](C)(C)CC(=O)OCCC [Prodeconium]
P. falciparum 3D7 strain
  therapeutic index CC50/IC50: >156
[2]
  CC50: > 6250 nM

## CCN(CC)CCOc1ccc2c(c1)C(=O)c1cc(OCCN(CC)CC)ccc1-2 [Tilorone]
P. falciparum 3D7 strain
  therapeutic index CC50/IC50: >12.5
[1]; Ba/F3 cells
  CC50 at 3 days: > 12500 nM

## CC1=C[C@H]2O[C@@H]3C[C@H]4OC(=O)/C=C\C=C\C(=O)OCC/C(C)=C/C(=O)OC[C@@]2(CC1)[C@]4(C)[C@]31CO1 [Verrucarin J]
P. falciparum 3D7 strain
  therapeutic index CC50/IC50: 12.1

## CC(C)C[C@@H](NC(=O)[C@H](C)NC(=O)CNC(=O)[C@@H](NC=O)C(C)C)C(=O)N[C@@H](C)C(=O)N[C@@H](C(=O)N[C@H](C(=O)N[C@@H](C(=O)N[C@@H](Cc1c[nH]c2ccccc12)C(=O)N[C@H](CC(C)C)C(=O)N[C@@H](Cc1c[nH]c2ccccc12)C(=O)N[C@H](CC(C)C)C(=O)N[C@@H](Cc1c[nH]c2ccccc12)C(=O)N[C@H](CC(C)C)C(=O)N[C@@H](Cc1c[nH]c2ccccc12)C(=O)NCCO)C(C)C)C(C)C)C(C)C [Gramicidin A] (For-VGA[dL]A[dV]V[dV]W[dL]W[dL]W[dL]W-NHCH2CH2OH)
[1]; Ba/F3 cells (murine pro-B cell line)
  CC50 at 3 days: 110 nM

## CCCCCCCCCCOc1cc2c(O)c(C(=O)OCC)cnc2cc1OCC [Decoquinate]
P. falciparum D10attB
  IC50: 5.3 ± 1.24 nM
[3]
  fold increase in liver stage activity over atovaquone: 10 fold
  IC50: 0.177 nM
P. falciparum 3D7 strain
  therapeutic index CC50/IC50: >2,500
P. falciparum 3D7 strain; listed as decoquinate
  therapeutic index CC50/IC50: > 2,500
[1]; Ba/F3 cells
  CC50 at 3 days: > 12500 nM
[4]
  t1/2: 9 to 22 h
[5]
  IC50: > 1000 nM
P. falciparum DEC-R line
  fold change in IC50, DEC-R clone vs parental 3D7: 90 fold
[6]; single oral dose with 50,000 sporozoites i.v.
  prepatent period (day at which parasitemia was first observed): 8 days
[7]
  loss of potency, F267V mutant: 2 fold
  loss of potency, residue 144 mutant: no effect
  loss of potency, triple mutant (M133I/V140T/L181V): 5 fold
  loss of potency, residue 133 mutants (M133I, M133V): did not alter
[8]
  IC50: 97 nM

## C[C@@H]1C[C@H](C)C[C@H](C)[C@@H](O)CC(=O)O[C@H]([C@@H]2CCC[C@H]2C(=O)O)C/C=C/C=C(/C#N)[C@H](O)[C@@H](C)C1 [Borrelidin]
P. falciparum 3D7 strain
  therapeutic index CC50/IC50: 11.6
[1]; Ba/F3 cells
  CC50 at 3 days: 959 nM

## CC(C)[C@@H]1NC(=O)[C@H](C)OC(=O)[C@@H](C(C)C)NC(=O)[C@@H](C(C)C)OC(=O)[C@H](C(C)C)NC(=O)[C@H](C)OC(=O)[C@@H](C(C)C)NC(=O)[C@@H](C(C)C)OC(=O)[C@H](C(C)C)NC(=O)[C@H](C)OC(=O)[C@@H](C(C)C)NC(=O)[C@@H](C(C)C)OC1=O [Valinomycin]
P. falciparum 3D7 strain
  therapeutic index CC50/IC50: 12.8
[1]; Ba/F3 cells
  CC50 at 3 days: 91 nM

## COc1ccc2cc3[n+](cc2c1OC)CCc1cc2c(cc1-3)OCO2 [Berberine]
P. falciparum 3D7 strain
  therapeutic index CC50/IC50: 0.6
[1]; Ba/F3 cells
  CC50 at 3 days: 320 nM

## Cl.Cl.O=C(Nc1ccc(C2=NCCCN2)cc1)c1ccc(C(=O)Nc2ccc(C3=NCCCN3)cc2)cc1 [NSC 57153]
P. falciparum 3D7 strain
  therapeutic index CC50/IC50: 1.1
[2]
  CC50: 550 nM

## COc1ccc(C[C@H](N)C(=O)N[C@H]2[C@@H](O)[C@H](n3cnc4c(N(C)C)ncnc43)O[C@@H]2CO)cc1 [Puromycin]
P. falciparum 3D7 strain
  therapeutic index CC50/IC50: >14.2
[1]; Ba/F3 cells
  CC50 at 3 days: > 1250 nM

## CN(C)c1ccc(C(=C2C=CC(=[N+](C)C)C=C2)c2ccc(N(C)C)cc2)cc1 [Gentian violet]
P. falciparum 3D7 strain
  therapeutic index CC50/IC50: >4
[1]; Ba/F3 cells
  CC50 at 3 days: > 1250 nM

## N=C(N)NCCCCCCCCCCNC(=N)N [Synthalin]
P. falciparum 3D7 strain
  therapeutic index CC50/IC50: >200
[1]; Ba/F3 cells
  CC50 at 3 days: > 5400 nM

## COC[C@H]1C(=O)NCC(=O)N2NCCC[C@H]2C(=O)N(O)[C@H](C)C(=O)O[C@@H](C(C)C)[C@H](NC(=O)[C@](C)(O)[C@]2(O)CC[C@@H](CC(C)C)[C@H](C)O2)C(=O)N2NCCC[C@@H]2C(=O)N1O [Aurantimycin A]
P. falciparum 3D7 strain
  therapeutic index CC50/IC50: 0.5
[2]
  CC50: 45 nM

## CCC(Cc1cnc2nc(N)nc(N)c2n1)c1ccc(C(=O)N[C@@H](CCC(=O)O)C(=O)O)cc1 (some centres unmarked) [Edatrexate]
P. falciparum 3D7 strain
  therapeutic index CC50/IC50: 0.1
[1]; Ba/F3 cells
  CC50 at 3 days: 5 nM

## CCCCCCCCNC(C)C(O)c1ccc(SC(C)C)cc1 (centres unmarked) [Suloctidil]
P. falciparum 3D7 strain
  therapeutic index CC50/IC50: 0.6
[1]; Ba/F3 cells
  CC50 at 3 days: 970 nM

## O=C1C(O)=C([C@H]2CC[C@H](c3ccc(Cl)cc3)CC2)C(=O)c2ccccc21 [atovaquone]
P. falciparum D10attB
  IC50: 0.512 ± 0.164 nM
[3]
  IC50: 1.7 nM
[5]
  IC50: > 1000 nM
  shift in IC50, ScDHOD-D10attB vs parental line: > 1900 fold
P. falciparum DEC-R line
  fold change in IC50, DEC-R clone vs parental 3D7: 4 fold
[6]; single oral dose (decoquinate 50 mg kg-1, atovaquone 2.5 mg kg-1)
  protection / survival of mice: completely protected
[7]
  loss of potency, F267V mutant: 20 fold
  loss of potency, residue 144 mutant: ~200 fold
  loss of potency, triple mutant (M133I/V140T/L181V): 2000 fold
  loss of potency, residue 133 mutants (M133I, M133V): ~16 fold
[8]
  IC50: 7.6 nM

## CCOC(=O)c1cnc2cc(OCC3CC3)c(OCC3CC3)cc2c1O [Ciproquinate]
P. falciparum 3D7 strain
  therapeutic index CC50/IC50: >156
[1]; Ba/F3 cells
  CC50 at 3 days: > 1250 nM

## COc1ccc(C[C@H]2NC[C@H](O)[C@H]2OC(C)=O)cc1 [Anisomycin]
[5]
  shift in IC50, ScDHOD-D10attB vs parental line: no shift
[7]
  shift of IC50 across ATQ-R lines (control compounds): nearly invariable

## CO\C=C(C(=O)OC)/C(C)=C\C=C\c1ccc(Cl)c(OC)c1 [Strobilurin B]
P. falciparum 3D7 strain
  therapeutic index CC50/IC50: 13.5
[2]
  CC50: 3100 nM

## Muconomycin B
P. falciparum 3D7 strain
  therapeutic index CC50/IC50: 12.5
[2]
  CC50: 30 nM

## OC(c1cc(C(F)(F)F)nc2c(C(F)(F)F)cccc12)C1CCCCN1 (centres unmarked) [mefloquine]
P. falciparum D10attB
  IC50: 7.88 ± 1.64 nM
[5]
  IC50: 4.02 ± 1.4 nM
  shift in IC50, ScDHOD-D10attB vs parental line: slight increase in mefloquine sensitivity
[7]
  shift of IC50 across ATQ-R lines (control compounds): 2 fold
